Screens (PubChem BioAssay)
SENP1 inh: blocks the human SENP1 SUMO protease catalytic domain. Q9P0U3. recombinant SENP1 catalytic domain, CyPet-SUMO1-YPet FRET cleavage. inhibition, % at 10 µM. actives 0.21% (n = 360,000). AID 624204;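 active means inhibition at least 30% at 10 µM, raw YFP signal under a set limit, fluorescence ratio 0.5 to 1.5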;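 further: 0% = enzyme with DMSO and 100% = no enzyme wells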
Target sequence (Q9P0U3 419-644 limits assumed): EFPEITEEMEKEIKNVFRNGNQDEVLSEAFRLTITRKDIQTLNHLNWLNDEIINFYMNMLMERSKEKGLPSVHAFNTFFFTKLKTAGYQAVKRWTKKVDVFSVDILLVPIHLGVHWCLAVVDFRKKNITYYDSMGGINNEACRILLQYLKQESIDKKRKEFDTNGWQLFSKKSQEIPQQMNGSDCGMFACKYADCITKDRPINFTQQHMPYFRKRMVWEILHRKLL
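System: Recombinant human SENP1 catalytic domain, His6-tagged | Incubation: Enzyme reaction for 50 min at room temperature, dark | Medium: Tris pH 8 with BME, BSA, NP40 and catalase | Also added: 25 nM SUMO1 FRET substrate | Compound: 10 µM single point, 0.5% DMSO | Measured by: FRET fluorescence in CFP and YFP emission channels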
MT1-MMP act inh: inhibitors of human MT1-MMP activation. HT1080 RFP-PRO-GFP cells, GFP/RFP ratio fluorescence, overnight; percent of plate control window, DMSO zero. actives 0.061% (n = 360,000). GFP/RFP ratio change, % at 20 µM. P50281;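 active means GFP/RFP ratio change of at least 30% with cell ATP level not reduced by more than half and red fluorescence within 50% of control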
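Material – HT1080 RFP-PRO-GFP cells · Control set – DMSO wells and RFP-L50D-GFP cells · Incubation – overnight cell settling, then overnight compound exposure, 37 °C, 5% CO2 · Compound dosing – single-point 20 µM compound, 1% DMSO · Read-out – GFP/RFP fluorescence ratio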
DAGLB inh: blocks human DAGLB lipase activity. HEK293T DAGLB membrane lysate, EnzChek fluorogenic substrate. actives 0.059% (n = 340,000). AID 504411. inhibition, % at 5.17 µM; in the data active means inhibition above about 34%;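 further: 0% = enzyme with vehicle and 100% = wells lacking enzyme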
NRP1-CendR mod: alters CendR peptide binding to human NRP-1; O14786; FAM-RPARPAR peptide binding to NRP-1, fluorescence polarization; inhibition, % at 25 µM; actives 0.85% (n = 360,000);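 active means inhibition or corrected inhibition above about 18%, plus a signal ratio from 0.5 to 1.5, limit read from the data, passing the limit was not always enough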
Myeloid diff 2: myeloid differentiation induction; ER-HoxA9 myeloid progenitors, lysozyme-GFP differentiation, flow cytometry; calls only at 10 µM; actives 1% (n = 360,000);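 active means normalized GFP-positive differentiation at or above the plate's own cutoff, the solvent-only control mean plus 3 SD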;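 further: cells exposed to compound for four days before flow analysis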
MIN6 prolif: induces beta-cell replication in MIN6 cells | MIN6 cells proliferation, ATPlite luminescence, 48 h; cells starved in 0.2% serum; 100% = growth in 10% serum | proliferation, % at 10 µM | actives 0.29% (n = 330,000) | AID 2380;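 active means compounds whose signal lies at least 3.5 SD above the mean of all wells on their plate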;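 further: 0% = DMSO-treated cells in low-serum medium and 100% = 10% serum control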
Myeloid diff CP1: compounds promoting myeloid differentiation | shares compounds with Myeloid diff 2 | ER-HoxA9 myeloid progenitors, GFP/Mac1 double-positive flow | calls only | actives 2% (n = 2,300) | AID 651706;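 active means share of green or green-and-red cells above 9 and 9% in run 1 or 4 and 3% in run 2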
GFP autofluor: compound fluorescence in myeloid differentiation counter-screen; shares compounds with Myeloid diff 2; ER-HoxA9 myeloid progenitors, no estrogen, GFP autofluorescence flow cytometry; vehicle wells 0%, positive control 100%; fluorescence response, % (concentration not given with the values); actives 7.4% (n = 2,300);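 active means over 5% cells positive for green fluorescent reporter, or over 2% positive for both it and APC stain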;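 further: range taken on the double positive population between DMSO and positive control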
Active calls of the source: *. Hits are enriched below; roughly 2.4% of the tested compounds scored in any of these assays.

Screening CN1CCN(c2ccccc2/C=C2/C(=O)Nc3ccccc32)CC1 returned SENP1 inh 12, MT1-MMP act inh -8, DAGLB inh 2, NRP1-CendR mod 3, Myeloid diff 2 inactive, MIN6 prolif -4, Myeloid diff CP1 inactive and GFP autofluor 83*.
For C=CCOc1ccc(CNc2nccs2)cc1OC the results were SENP1 inh 0, MT1-MMP act inh -1, DAGLB inh 0, NRP1-CendR mod -7, Myeloid diff 2 inactive and MIN6 prolif -4.
For CCCCOC(=O)Nc1ccc(S(=O)(=O)Nc2onc(C)c2C)cc1 the results were SENP1 inh 2, MT1-MMP act inh 0, DAGLB inh 2, NRP1-CendR mod 10, Myeloid diff 2 inactive and MIN6 prolif -3.
Screening COc1ccc2c(c1)NC(=O)CC(c1ccccc1)=N2 returned SENP1 inh 0, MT1-MMP act inh -1, DAGLB inh 3, NRP1-CendR mod -18, Myeloid diff 2 inactive, MIN6 prolif -2, Myeloid diff CP1 inactive and GFP autofluor 0.
`O=C(N/N=C/c1cccnc1)c1cccc(NC(=O)c2ccccc2Cl)c1` gave SENP1 inh 1, MT1-MMP act inh -1, DAGLB inh -1, NRP1-CendR mod -5, Myeloid diff 2 active, MIN6 prolif 1, Myeloid diff CP1 inactive and GFP autofluor 0.
NS(=O)(=O)c1cc(C(=O)Nc2ccc3c(c2)CCC3)ccc1Cl was read as SENP1 inh 1, MT1-MMP act inh 0, DAGLB inh -6, NRP1-CendR mod 1, Myeloid diff 2 inactive and MIN6 prolif -1.
`CCOc1ccc(CN2CCN(C(=O)c3cccc4ccccc34)CC2)cc1` gave SENP1 inh 1, MT1-MMP act inh -4, DAGLB inh -7, NRP1-CendR mod 2, Myeloid diff 2 inactive and MIN6 prolif -1.
Screening Cc1ccc(C(=O)N2CCSCC2)cc1 returned SENP1 inh 2, MT1-MMP act inh -1, DAGLB inh -4, NRP1-CendR mod -1, Myeloid diff 2 inactive and MIN6 prolif 4.
Screening N#Cc1c(C(F)(F)F)cc(-c2ccc(F)cc2)nc1SCC(=O)O returned SENP1 inh 7, MT1-MMP act inh -6, DAGLB inh 1, NRP1-CendR mod -16, Myeloid diff 2 inactive and MIN6 prolif -2.
Screening C[C@H](CO)N1C[C@H](C)[C@@H](CN(C)S(=O)(=O)c2cccc(F)c2)OCc2cnnn2CCCC1=O returned SENP1 inh 2, MT1-MMP act inh 3, DAGLB inh 2, NRP1-CendR mod -8 and Myeloid diff 2 inactive.
For CCOc1ccccc1N(CC(=O)NC1CCCCC1)S(=O)(=O)c1ccc(C)cc1 the results were SENP1 inh 5, MT1-MMP act inh -3, DAGLB inh 0, NRP1-CendR mod 8, Myeloid diff 2 active, MIN6 prolif 0, Myeloid diff CP1 inactive and GFP autofluor 0.
Screening Cc1ccc(NC(=S)N(CCCN2CCOCC2)Cc2cccnc2)cc1C returned SENP1 inh 0, MT1-MMP act inh -2, DAGLB inh -2, NRP1-CendR mod -9, Myeloid diff 2 inactive and MIN6 prolif 2.
`COc1ccc(C(=O)O)cc1S(=O)(=O)N1CCN(Cc2ccc3c(c2)OCO3)CC1` gave SENP1 inh 1, MT1-MMP act inh 2, DAGLB inh -1, NRP1-CendR mod 6, Myeloid diff 2 inactive, MIN6 prolif 0, Myeloid diff CP1 inactive and GFP autofluor 0.
Cc1noc(C)c1C(=O)N1CCC1(C)C(=O)NS(=O)(=O)c1ccccc1Cl (stereo unspecified) was read as SENP1 inh 3, MT1-MMP act inh 1, NRP1-CendR mod -8 and Myeloid diff 2 inactive.
For Cc1ccc(NC(=O)COC(=O)c2cccnc2Cl)cc1S(=O)(=O)N1CCOCC1 the results were SENP1 inh -1, MT1-MMP act inh 8, DAGLB inh 0, NRP1-CendR mod 14, Myeloid diff 2 inactive and MIN6 prolif 0.
`CCN(C[C@H]1N[C@@](CC)(C(=O)OC)[C@H]2C(=O)N(Cc3ccccc3)C(=O)[C@@H]12)S(=O)(=O)c1ccc(OC)cc1` gave SENP1 inh 2, MT1-MMP act inh -1, DAGLB inh 2, NRP1-CendR mod 3, Myeloid diff 2 inactive, MIN6 prolif 1, Myeloid diff CP1 inactive and GFP autofluor 0.
Screening Cc1ccc(CN2CCNC(=O)C2CC(=O)NCC(F)(F)F)o1 (stereo unspecified) returned SENP1 inh -7, MT1-MMP act inh -8, DAGLB inh 1, NRP1-CendR mod 11, Myeloid diff 2 inactive and MIN6 prolif -1.
For O=C1C2C3CCC(C3)C2C(=O)N1c1ccc(OS(=O)(=O)c2ccccc2)cc1 (stereo unspecified) the results were SENP1 inh 2, MT1-MMP act inh -1, DAGLB inh -5, NRP1-CendR mod 2, Myeloid diff 2 inactive and MIN6 prolif -3.
Screening COc1ccccc1Nc1c2c(nc3ccccc13)CCC2 returned SENP1 inh 4, MT1-MMP act inh -12, DAGLB inh -7, NRP1-CendR mod 1, Myeloid diff 2 active, MIN6 prolif -2, Myeloid diff CP1 inactive and GFP autofluor 1.
For CC1CCC(NC(=O)CC(C)(C)Cc2nc3ccccc3c(=O)[nH]2)CC1 (stereo unspecified) the results were SENP1 inh -3, MT1-MMP act inh 2, DAGLB inh 0, NRP1-CendR mod 4, Myeloid diff 2 inactive, MIN6 prolif -3, Myeloid diff CP1 inactive and GFP autofluor 1.
`COc1ccccc1CNCC(=O)NCc1ccc(C)cc1` gave SENP1 inh 3, MT1-MMP act inh 1, DAGLB inh 1, NRP1-CendR mod -7, Myeloid diff 2 inactive and MIN6 prolif -1.
For CC(Sc1nnnn1C)C(=O)Nc1ccc2c(c1)OCCO2 (stereo unspecified) the results were SENP1 inh 1, MT1-MMP act inh 1, DAGLB inh -1, NRP1-CendR mod -3, Myeloid diff 2 inactive and MIN6 prolif 2.
For Cc1ccc(NC2CCCCC2NS(=O)(=O)c2ccccc2)c(C)c1 (stereo unspecified) the results were SENP1 inh 2, MT1-MMP act inh -5, DAGLB inh -5, NRP1-CendR mod 0, Myeloid diff 2 inactive and MIN6 prolif -2.
